# Variants at the floor of the assay were thinned out.
# B1: tRNA (parent)
# chain: GUUCCGUUGGCGUAAUGGUAACGCGUCUCCCUCCUAAGGAGAAGACUGCGGGUUCGAGUCCCGUACGGAACG
# Variants of: B1
# Test: yeast fitness relative to wild type (ratio to wild type); higher = fitter; tRNA-Arg(CCU), competitive growth, 37 C, YPD
# How it was run: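 Genotype frequency changes were the basis for Darwinian fitness relative to wild type. The frequencies came from 100-nucleotide paired-end sequencing of gene amplicons from the start population and each end population of pooled yeast strains with tRNA-Arg(CCU) gene variants at the native locus. Competition ran in YPD at 37°C for 24 hours in six replicates, genotypes needed ≥ 100 starting reads, and estimates < 0.5 were set to 0.5.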
row,Variant,yeast fitness
1,G12A A14C C31U,≤ 0.5
2,G12C C24U C49U C55U G68C,≤ 0.5
3,G12A C29G U35G C61U,≤ 0.5
4,G12A C22G C29G C30U A36U U47C,0.571
5,G12A C24A A45G G50A,≤ 0.5
6,G12C C29G,0.58
7,G12A G68C,0.667
8,G12A G68U,0.863
9,G12A C60A A70G,≤ 0.5
10,G12A C33U G63A,≤ 0.5
11,G12A A43U G58C,0.632
12,G12C C22U U54C,0.683
13,G12C C49U A70U,0.692
14,G12A A15G A69C,0.707
15,G12A A21G C46A,0.936
16,G12C C30A G48A C55G,0.607
17,G12C C66A,0.676
18,G12C A45U A70U,0.564
19,G12C U47A A70G,0.554
20,G12C G23C A45U,0.609
21,G12C C24U U64G,≤ 0.5
22,C11U G52A A65U,0.567
23,G12C G25C C66G,≤ 0.5
24,G12A G39C U47A,≤ 0.5

row,Variant,yeast fitness
1,U13A A15U C24U A37U G67C,0.591
2,G12C U13C U26A C33A C34G,≤ 0.5
3,G12A C27U C30G G68U,≤ 0.5
4,C11U U59A,0.757
5,G12A A21G G48A A65U,0.534
6,G12A G18C C29U A57C A65C,≤ 0.5
7,U13A A14U C49A,≤ 0.5
8,G12A C24U C61A G67A,≤ 0.5
9,G12C C30U A70U,≤ 0.5
10,G12A U32C U47A C49G C60U,≤ 0.5
11,G12A C61G,0.605
12,G12C C60A,0.588
13,G12A A15G G39C,≤ 0.5
14,G12A A57U,0.668
15,G12A A57G,0.909
16,G12A G25A A70C,0.76
17,G12C C34A G58C A65U A69C,≤ 0.5
18,G12A G38C C49U C62U A69U,0.973
19,G12A G39C,0.896
20,C11U U35A G38A C55G,≤ 0.5
21,G12C A43C,0.825
22,G12C A43G,0.694
23,G12C A20C G48A,0.749
24,G12A C27G C34U A43C A57U G58A C62G,≤ 0.5

row,Variant,yeast fitness
1,C11U U19G C34U G56A,≤ 0.5
2,G12C U32G C33G G58A,≤ 0.5
3,C11U U19G G52A,0.609
4,G12C A15U C33U C49G G58A,≤ 0.5
5,G12A G25A C62G,≤ 0.5
6,G12A C49U,0.93
7,C11U U13G U19A C22G G25A G48A A69U,≤ 0.5
8,G12A C46U G51A C66U,0.615
9,G12A G25A C60A,≤ 0.5
10,U13A C22G G25C C27U C30G A57C A69U,≤ 0.5
11,G12C U19A C27G A65C,0.557
12,G12C G18C A45G,≤ 0.5
13,G12C C22G C55U,0.581
14,G12C C34U G44A G52A,≤ 0.5
15,G12C C55G,0.608
16,U13A C22G G25C C27U C30G C55A,≤ 0.5
17,G12A C46A U47A,0.75
18,C11U U32C A45C,0.885
19,G12C A65U,0.735
20,G12U G39A C66G,≤ 0.5
21,G12A C30G A65U,≤ 0.5
22,G12C G44C C66U,0.573
23,G12A G39C C46A,0.554
24,G12C U47G C49A A69U,≤ 0.5

row,Variant,yeast fitness
1,C11U U13G U19A C22G G25A C61A,≤ 0.5
2,C11U G41A C60G A65G,0.624
3,G12A C24A A36U A69C,0.599
4,G12A A21U,0.729
5,G12C A43G U54C A69C A70C,≤ 0.5
6,C11U U19C G23A G25A C55U,0.537
7,G12A C62U A70U,0.695
8,G12A A57G A69C,≤ 0.5
9,G12A A36U U54C,0.54
10,G12A C33U,0.839
11,G12C A70U,0.707
12,G12C U13C A20C C24G G39C G68C,0.511
13,G12A C24A A36U C61U,0.618
14,G12A U35G G58A G68A,≤ 0.5
15,G12C A40G G50U C62U,≤ 0.5
16,C11U U28G G51C U64A C66U A69C,≤ 0.5
17,C11U G44A G50A C66G,0.511
18,G12A A15U C24A A45G,≤ 0.5
19,G12A A15G A43C,≤ 0.5
20,C11U G58U C61A,≤ 0.5
21,G12C C22G G25C G48A,0.915
22,C11U U35C C55A A69U,≤ 0.5
23,G12A A15U A21C U47A,≤ 0.5
24,G12C U54A A65C,≤ 0.5

row,Variant,yeast fitness
1,G12C U13A G23A A37C C61U,0.586
2,C11U U19C C61G A65C,≤ 0.5
3,G12C G17A A20U C34A A42C G48A C62U,≤ 0.5
4,G12A A20U U32A C49G G63A A65U,0.535
5,G12A G63A,0.897
6,G12C C34U C46A,≤ 0.5
7,U13A A14U C22A G48C,≤ 0.5
8,G12C U16A C24G G58C C61G,≤ 0.5
9,G12A G52A G68A,≤ 0.5
10,C11U U13C C24A A43C G50C,≤ 0.5
11,G12A G38C,0.869
12,G12A G23A C27G C30G,≤ 0.5
13,G12A C22A A36G A37G,≤ 0.5
14,U13A C22G C27G C31G C61G A69U,≤ 0.5
15,G12C C27G U35A G52A A57G A69U A70U,≤ 0.5
16,C11U U16C C24U,0.591
17,U13A A37G,0.714
18,G12A C55U,0.908
19,G12C U16A A21C,≤ 0.5
20,C11U G63A,0.903
21,G12C C29U A42U U47C C62U,≤ 0.5
22,C11U G68C A69U,0.54
23,G12A G25C C30G,≤ 0.5
24,G12A A36G U47G G63A A65U,≤ 0.5

row,Variant,yeast fitness
1,G12A G58C,0.935
2,G12C G25A,0.848
3,G12C C22U A40C G52C G67A,≤ 0.5
4,G12A C34G A37G G38A G50A,≤ 0.5
5,G12A U13C A15C C46G,≤ 0.5
6,G12A A20C A43U U47C C62U A70C,≤ 0.5
7,G12C U16A C60G C61U G68A,≤ 0.5
8,G12A C27A C29U,0.981
9,G12C A20C G58C A70U,≤ 0.5
10,G12A C24G U47A C49G A69C,≤ 0.5
11,G12A U32G C46A,≤ 0.5
12,C11U G39C G68C,≤ 0.5
13,G12C C46U C49G A70U,0.526
14,G12A C30U A45C C60G,≤ 0.5
15,C11U U19A A43U U59A G63A,≤ 0.5
16,G12A U19C A21U G58C,0.94
17,G12A G17A U26G C33A A37U A45U,≤ 0.5
18,G12A C24A A36U G51C C55U A69C A70U,0.532
19,G12A U19C A21U,0.905
20,G12A U19C A21C,0.685
21,G12C A40C A42U C49G C66G,≤ 0.5
22,G12C U53A,0.594
23,U13A A20C A70C,≤ 0.5
24,U13A A15C A45G C55U C61G A69C,≤ 0.5

row,Variant,yeast fitness
1,G12A A20G G63A,≤ 0.5
2,G12U A15G A20C C24G,≤ 0.5
3,G12C U59C C60A,≤ 0.5
4,U13A A21U A42U G44C,0.652
5,G12C A42G A45G,0.627
6,C11U U35A G38A G56C,≤ 0.5
7,U13A A57C,0.604
8,U13A A20G C24U U35C C49U C60A C66G,≤ 0.5
9,U13A A69C,0.988
10,G12A A45C C49G,0.619
11,C11U U28C U32G,0.569
12,G12C G25C C60A A69U,≤ 0.5
13,U13A A40U C55U,0.681
14,U13A A21G,1.04
15,G12A G44C G50A,0.608
16,U13A A20G A42G C46U,≤ 0.5
17,G12A U35A G58A,0.524
18,U13A A15G G48A G63A A65C,≤ 0.5
19,G12A A20G C24U C27A A70U,≤ 0.5
20,C11U U28A G58C A70C,≤ 0.5
21,U13A A45C C49A A65U,≤ 0.5
22,G12C U19C,0.66
23,G12C C22U U54C C61U,0.532
